Assay outcomes: PubChem BioAssay, several laboratories
Compounds with a hit are over-represented: about 5.6% of the library has one in this group of screens.
aDG glyco up: alpha-DG glycosylation activation. activation, % at 10 µM. Pro5-aDG cells, alpha-DG glycosylation AlphaScreen (IIH6); 0% Pro5, 100% B10-LARGE cell signal. hit rate 0.22% among 360,000;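 active = activation of at least 8% versus controls, or a plate z-score of at least 8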;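 note: Pro5 are CHO cells carrying HIG-tagged alpha-DG that lacks glycosylation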
GRIN3A LBD mod: NR3A (human) ligand-binding domain modulation; hit rate 2.5% among 340,000; Tm shift relative to glycine control, % at 25 µM; NR3A LBD differential scanning fluorimetry, Tm shift; 0% = protein alone, 100% = glycine-bound protein;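 active = melting temperature shift of at least 10% of the positive control shift, at one fixed dose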
XBP1 UPR activ: activators of adaptive arm of unfolded protein response (XBP1); CHO-XBP1 luciferase reporter, IRE1-XBP1 UPR activation, luminescence; percent of tunicamycin response, DMSO as zero; AID 463104; activation, % at 20 µM; hit rate 0.33% among 330,000;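 active = versus positive control, 20 µM dose yields 30% or more activation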
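Material: CHO cell line with stable XBP1 luciferase reporter; buffer or medium: F12 medium containing 10% fetal bovine serum; compound: single point, 20 µM final compound, 1% DMSO; incubation: 6 h treatment, 37 °C; measured by: glow luminescence from Steady-Glo reagent; evaluation: activation, % of tunicamycin; control set: tunicamycin high, DMSO low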
MPTP block: blocks calcium-induced mitochondrial swelling | isolated mouse mitochondria, Ca2+ swelling absorbance, 30 min | inhibition, % at 10 µM | hit rate 1.4% among 360,000 | AID 602449;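 active = inhibition of 50% or more, scaled per plate between neutral and stimulator controls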
UPR CHOP act: activators of apoptotic arm of unfolded protein response (CHOP) | CHO-CHOP luciferase reporter, UPR activation, luminescence; percent of tunicamycin response over DMSO baseline | activation, % at 10 µM | hit rate 0.34% among 330,000 | AID 449763;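 active = at 10 µM dose, activation of 40% or more, normalized to positive control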
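Material: CHO-CHOP cells, stable luciferase reporter of PERK-eIF2a-CHOP signalling; quantity: 500 reporter cells seeded per well; buffer or medium: F12 medium containing 10% fetal bovine serum; compound: one dose, 10 µM in 0.5% DMSO; incubation: 6 h compound treatment, 37 °C; measured by: Steady-Glo luciferase luminescence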
CHOP inh: CHOP inhibition in unfolded protein response; CHO-K1 CHOP-promoter luciferase, tunicamycin-induced, 15-18 h; inhibition, % at 10 µM; hit rate 3.8% among 220,000; AID 2732;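 active = compounds that reduced the stress-induced luciferase reporter signal by more than about 70% of percent inhibition, limit read from the data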
Large screens that a line does not name were inactive; ! = not active in a repeat.

COc1ccccc1-n1c(-c2ccc(NS(C)(=O)=O)cc2)n[nH]c1=S	CHOP inh 93
COc1ccc(C(=O)/C(=C\c2ccco2)N2C=CC=CC2=C(C#N)C#N)cc1	CHOP inh 107
CC1CCCN(CCCN2C(=O)C3C(C(=O)Nc4cccc(Cl)c4)C4C=CC3(O4)C2C(=O)NC2CCCCC2)C1 (centres undefined)	none (no result: CHOP inh)
Cc1cccc(C)c1OCc1nc2ccccc2c(=O)n1/N=C/c1c[nH]c2ccccc12	GRIN3A LBD mod 30.7, CHOP inh 84.9
Cc1nc(S(=O)(=O)N2CCN(C3c4ccccc4-c4ccccc43)CC2)cn1C	none
CC1=NNC(=O)/C1=C\c1cn(-c2ccccc2)nc1-c1ccccc1	CHOP inh 108 (no result: XBP1 UPR activ, UPR CHOP act)
Cc1ccc2nc(N(CCCN(C)C)C(=O)c3sc4ccccc4c3Cl)sc2c1	CHOP inh 80
COc1ccc(OC)c(NC(=O)C2(C)CCN2C(=O)C2(c3ccccc3)CCCC2)c1 (centres undefined)	none (no result: GRIN3A LBD mod, XBP1 UPR activ, UPR CHOP act, CHOP inh)
Cc1ccc(NC(=O)CCNS(=O)(=O)c2cccc3nonc23)cc1	CHOP inh 74.9
CC(C)COC(=O)N(C)c1ccc(C(O)(C(F)(F)F)C(F)(F)F)cc1	CHOP inh 93
CCOc1ccccc1N1CC(C(=O)Nc2c(C)n(C)n(-c3ccccc3)c2=O)CC1=O (centres undefined)	none
O=c1[nH]c(CSc2nc3ccccc3o2)nc2c1cnn2-c1ccccc1	CHOP inh 74
COC(=O)NCC(C)OC(=O)Nc1cccc(Cl)c1 (centres undefined)	none
O=C(O)c1cc(-c2cccc([N+](=O)[O-])c2)n[nH]1	none
O=C(COC(=O)C1CCC1)Nc1cccc(S(=O)(=O)N2CCOCC2)c1	none (no result: CHOP inh)
COc1ccc(OCC(O)CNC(=O)c2ccc(OC)cc2)cc1 (centres undefined)	GRIN3A LBD mod 30.6
CC(=O)Nc1ccc(NC(=O)c2ccccc2CCc2ccccc2)cc1	none
Cc1ccnc(NS(=O)(=O)c2ccc(N3C(=O)c4ccccc4C3=O)cc2)n1	none
CCc1nnc(NC(=O)C(C)Sc2ccccc2)s1 (centres undefined)	none
CC(=O)NS(=O)(=O)c1ccc(NC(=O)C2c3ccccc3Oc3ccccc32)cc1	GRIN3A LBD mod 11
Fc1ccc(NC(=S)Nc2cccnc2)cc1	none
Nn1c(SCc2ccc(F)cc2)nnc1-c1ccncc1	none
CN(C)/C=C1\N=C(c2ccccc2)OC1=O	none
Cc1nc2c(o1)CCc1ccccc1C2N1CCN(C)CC1 (centres undefined)	GRIN3A LBD mod 13.0!
CC(C(=O)Nc1ccccc1C(=O)O)n1c(C(F)(F)F)nc2ccccc21 (centres undefined)	none
Nc1ccc(NC(=S)Nc2ccccc2)cc1	GRIN3A LBD mod 25 (no result: XBP1 UPR activ, UPR CHOP act)
CC(=O)NC(C)(c1ccccc1)c1nc(-c2csc3ccccc23)cs1 (centres undefined)	none (no result: GRIN3A LBD mod, XBP1 UPR activ, UPR CHOP act, CHOP inh)
O=C(CNc1cccc(Cl)c1)c1ccc(Cl)cc1	CHOP inh 75
COc1ccccc1NC(=S)NC(NC(C)=O)C(Cl)(Cl)Cl (centres undefined)	none
O=C(NNC(=O)c1cc(-c2ccncc2)nc2ccccc12)Nc1ccc(F)cc1	none (no result: CHOP inh)
Cc1ccc(COC(=O)CN2C(=O)NC3(CCCCC3C)C2=O)cc1 (centres undefined)	GRIN3A LBD mod 11.5 (no result: CHOP inh)
CCOC(=O)c1c(NC(=O)CN2CCCc3ccccc32)sc(C(C)=O)c1C	CHOP inh 93
CCOCCCn1c(=S)[nH]c2cc(C(=O)NC3CCCC(C)C3C)ccc2c1=O (centres undefined)	none (no result: CHOP inh)
Cc1nn(CC(C)C)c2sc(C(=O)NC3CC(C)(C)NC(C)(C)C3)cc12	none (no result: CHOP inh)
Nc1c(Cl)ncnc1N/N=C/c1cccc(O)c1	GRIN3A LBD mod 24.4
COc1ccc(-c2n[nH]c(C)c2-c2ccc(Cl)cc2)c(O)c1	GRIN3A LBD mod 10, CHOP inh 93
CN(C)S(=O)(=O)c1cccc(NC(=S)NC23CC4CC(CC(C4)C2)C3)c1	GRIN3A LBD mod 10 (no result: CHOP inh)
CCCCN1C(=O)C2Cc3c([nH]c4ccccc34)CN2C1=S (centres undefined)	CHOP inh 80
Oc1[nH]c2ccc(Br)cc2c1N=Nc1ccc(F)cc1	GRIN3A LBD mod 29.9 (no result: CHOP inh)
COc1ccc(C2c3sc(=O)[nH]c3SC3C4CCC(C4)C23)cc1 (centres undefined)	CHOP inh 88.4
Cc1ccnc(NC(=O)CCC(=O)N(CC(=O)NCc2ccc(F)cc2)CC2CCCO2)c1 (centres undefined)	none (no result: CHOP inh)
COc1ccc(-c2cnc3c(NC=O)cc(-c4cccc(NS(C)(=O)=O)c4)cn23)cc1OC	none (no result: GRIN3A LBD mod, XBP1 UPR activ, UPR CHOP act, CHOP inh)
OC[C@@H]1CN(Cc2cccs2)C[C@H](n2cnc3c(N4CCN(c5ccccc5)CC4)ncnc32)O1	none (no result: GRIN3A LBD mod, XBP1 UPR activ, UPR CHOP act, CHOP inh)
CCCCCC(=O)N1C[C@H](n2cc(COC(=O)c3ccccc3)nn2)[C@@H](O)C[C@@H]1c1ccc(OC)cc1	none (no result: GRIN3A LBD mod, XBP1 UPR activ, UPR CHOP act, CHOP inh)
C/C(=N/NS(=O)(=O)c1ccc(Cl)cc1)c1cccc(NC(=O)c2ccc(Cl)cc2Cl)c1	GRIN3A LBD mod 18
O=C(OCc1cc(=O)n2ccsc2n1)c1ccccc1NCCO	none (no result: CHOP inh)
CCCCN(Cc1ccco1)C(=O)C1CCCN(c2ncnc3c2nc2n3CCCCC2)C1 (centres undefined)	none (no result: CHOP inh)
CCOC(=O)c1cc(-c2cccc([N+](=O)[O-])c2)n[nH]1	GRIN3A LBD mod 33
COc1cc(C2=NOC(C(=O)NCc3ccco3)C2)cc(OC)c1OC (centres undefined)	none (no result: CHOP inh)
CC(=O)Nc1cccc(/C(C)=N/NC(=O)c2ccc(Cl)cc2Cl)c1	none
NC(=O)NC(=O)COC(=O)c1ccccc1Oc1ccccc1	GRIN3A LBD mod 11
CC(C)Nc1ncnc2[nH]ncc12	none (no result: XBP1 UPR activ, UPR CHOP act, CHOP inh)
CCOc1ccccc1N1CC(C(=O)Nc2cc(S(C)(=O)=O)ccc2Cl)CC1=O (centres undefined)	none (no result: CHOP inh)
S=C(Nc1ccc(Cl)cc1Cl)Nc1ccccc1Oc1ccccc1	CHOP inh 78.5
CC(C1CC1)N(Cc1ccccc1)C(=S)Nc1ccccc1 (centres undefined)	none
Oc1ccc(/C=N/N2CCN(C3c4ccccc4-c4ccccc43)CC2)cc1	none
OC(CSc1ccccc1Cl)CN1CCN(c2ccccc2F)CC1 (centres undefined)	none
c1csc(-c2csc(-c3cccs3)n2)c1	CHOP inh 77
O=C(O)c1ccccc1-c1ccccc1C(=O)Nc1ccccc1	none
COc1ccccc1C(=O)NCC(=O)N1CCN(S(=O)(=O)c2ccc3c(c2)OCCO3)CC1	GRIN3A LBD mod 13 (no result: CHOP inh)
O=C(CN1C(=O)/C(=C/c2ccccc2)SC1=S)NNC(=O)c1ccccc1O	GRIN3A LBD mod 10.1
Cc1cccc(-c2cc(C(=O)NCc3ccccn3)c3ccccc3n2)c1	GRIN3A LBD mod 16
